Assay results of several laboratories.
Protocols differ between the studies behind these lines.

| Compound | species | medium | route | dose | time | setting | concentration |
| --- | --- | --- | --- | --- | --- | --- | --- |
| Cc1noc(C)c1Cn1cc(N2C(=O)CN(Cc3cccc(O)c3)C2=O)cn1 | male Sprague-Dawley rat | plasma | oral | 30 mg/kg | 2 h |  | 16.5 ng/mL |
| NC(=O)C(c1ccccc1)(c1ccc(F)cc1)c1ccc(F)cc1 | female Lewis rat | brain | intraperitoneal | 50 mg/kg | 1 h | single dose | 43 µM |
| CN(C(=O)n1cnc(-c2ccc[n+]([O-])c2)c1)C1CCCCC1 | Wistar rat | plasma | oral | 10 mg/kg | 8 h |  | 278 ng/mL |
| COc1cccc(-c2n[nH]c(SCc3ccccn3)n2)c1OC | male Sprague-Dawley rat | plasma | oral | 10 mg/kg | 30 min | single dose | 21400 ng/mL |
| COc1ccc2c(=O)n(C)c(-c3ccccc3)nc2c1 | male Sprague-Dawley rat | brain | oral | 30 mg/kg | 30 min | single dose | 20.4 ng/g |
| CCOC(=O)[C@@]12C[C@@H]1[C@@H](n1ccc3c(NC)nc(C#Cc4ccc(Cl)s4)nc31)[C@H](O)[C@@H]2O | male Sprague-Dawley rat | plasma | oral | 10 mg/kg | 15 min |  | 45.5 ng/mL |
| Cc1noc(C)c1Cn1cc(N2C(=O)N(Cc3cccc(O)c3)C(C)(C)C2=O)cn1 | male Sprague-Dawley rat | plasma | oral | 100 mg/kg | 8 h | single dose | 5.2 ng/mL |
| CCc1cc(-c2noc(-c3cc(OC)nc(C4CCCC4)c3)n2)cc(C)c1OC[C@@H](O)CO | Wistar rat | plasma | oral | 3 mg/kg | 3 h | single dose | 235 ng/mL |
| COc1ccc(C)c2sc(NC(=O)c3ccncc3)nc12 | rat | brain | oral | 10 mg/kg | 1 h |  | ~10 µM |
| COc1nc(-c2cc(C)c(N[C@@H](C)c3cc(F)cc(F)c3)nn2)ccc1-n1cnc(C)c1 | male Sprague-Dawley rat | CSF | oral | 50 mg/kg | 4 h | multiple doses, once daily | 301 ng/mL |
| Cc1ccc(-c2cc(C(F)(F)F)nn2-c2ccc(S(N)(=O)=O)cc2)cc1 | male Sprague-Dawley rat | blood | oral | 20 mg/kg | 4 h |  | 6.36 µM |
